High-throughput results as filed in PubChem.
Compounds with a hit are over-represented: about 3.9% of the library has one in this group of screens.
TAAR1 antagonist: human TAAR1 antagonists, primary screen, Fluo-8 calcium fluorescence, CHO RD-HGA16 cells; antagonist; inhibition, % at 3 µM; 360,000 tested, 1.5% active; AID 624466, 2012;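 active = inhibition above a per-plate cutoff, the mean inhibition of test compounds on that plate plus 3 SD, cut at about 49% in these data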;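 also: 0% = DMSO plus EC80 beta-PEA response and 100% = DMSO alone without agonist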
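Test system – hTAAR1-expressing CHO RD-HGA16 cells, Gα16-coupled · Also added – β-PEA at EC80 concentration, post-compound challenge · Compound – 3 µM, single point · Incubation – dye loading 75 min at 37 °C, then 30 min room temperature · Measured by – Fluo-8 intracellular calcium dye fluorescence, real-time kinetic reads · Benchmarks – vehicle and agonist controls · Replicates – singlicate, one well per test compound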
CRFBP-R2 block: antagonists of CRF-BP/CRF-R2 complex, primary screen, cell-based, HEK293, calcium dye fluorescence, uHTS; CRF-induced calcium fluorescence; inhibition, % at 11.8 µM; 350,000 tested, 0.59% active;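 active = inhibition of the ligand-induced calcium signal above about 50% at the single tested concentration, limit read from the data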
CRFBP-R2 agonist: agonists of CRF-BP/CRF-R2 complex, primary screen, cell-based, HEK293, calcium dye fluorescence, uHTS; CRF-binding protein / CRF receptor 2 complex (human); calcium dye fluorescence (FLIPR); percent of saturating CRF peptide response; activation, % at 13.2 µM; 350,000 tested, 0.46% active;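 active = activation of at least 50%, plus an integration ratio under a set limit after plate pattern correction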;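 also: plate controls were neutral control wells without compound for no effect and CRF at EC100 for full effect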
TAAR1 agonist: human TAAR1 agonists, primary screen, Fluo-8 calcium fluorescence, CHO RD-HGA16 cells; Trace amine-associated receptor 1 (Homo sapiens), Q96RJ0; vehicle wells 0%, saturating PEA agonist 100%; activation, % at 3 µM; 360,000 tested, 0.99% active;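 active = activation above the mean activation of all test compounds in the run plus 3 SD, cut at about 38% in these data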
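Repeats: no replicates (n 1) | Material: CHO-derived RD-HGA16 cells with stable Gα16 and human TAAR1 | Technique: Kinetic Fluo-8 calcium fluorescence | Schedule: 17-24 h seeding, 75 min 37 °C dye, 30 min RT | Evaluation: % activation from peak over basal fluorescence ratio, DMSO-to-PEA scaled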
TMEM16A inh: TMEM16A chloride channel inhibitors, primary screen, cell-based, HTS | Anoctamin-1 (Mus musculus), Q8BHY3 | normalized B-score (activity score, 25-100; higher = stronger inhibition) at 10 µM | 310,000 tested, 1.2% active | AID 588511, 2011 | HEK293 TMEM16A/YFP iodide influx fluorescence, ionomycin;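 active = ratio plate-corrected score three or more library SD toward inhibition, starting fluorescence score within five deviations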;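 also: score derived from kinetic fluorescence span divided by baseline fluorescence per well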
Target sequence (Q8BHY3 whole entry, looked up): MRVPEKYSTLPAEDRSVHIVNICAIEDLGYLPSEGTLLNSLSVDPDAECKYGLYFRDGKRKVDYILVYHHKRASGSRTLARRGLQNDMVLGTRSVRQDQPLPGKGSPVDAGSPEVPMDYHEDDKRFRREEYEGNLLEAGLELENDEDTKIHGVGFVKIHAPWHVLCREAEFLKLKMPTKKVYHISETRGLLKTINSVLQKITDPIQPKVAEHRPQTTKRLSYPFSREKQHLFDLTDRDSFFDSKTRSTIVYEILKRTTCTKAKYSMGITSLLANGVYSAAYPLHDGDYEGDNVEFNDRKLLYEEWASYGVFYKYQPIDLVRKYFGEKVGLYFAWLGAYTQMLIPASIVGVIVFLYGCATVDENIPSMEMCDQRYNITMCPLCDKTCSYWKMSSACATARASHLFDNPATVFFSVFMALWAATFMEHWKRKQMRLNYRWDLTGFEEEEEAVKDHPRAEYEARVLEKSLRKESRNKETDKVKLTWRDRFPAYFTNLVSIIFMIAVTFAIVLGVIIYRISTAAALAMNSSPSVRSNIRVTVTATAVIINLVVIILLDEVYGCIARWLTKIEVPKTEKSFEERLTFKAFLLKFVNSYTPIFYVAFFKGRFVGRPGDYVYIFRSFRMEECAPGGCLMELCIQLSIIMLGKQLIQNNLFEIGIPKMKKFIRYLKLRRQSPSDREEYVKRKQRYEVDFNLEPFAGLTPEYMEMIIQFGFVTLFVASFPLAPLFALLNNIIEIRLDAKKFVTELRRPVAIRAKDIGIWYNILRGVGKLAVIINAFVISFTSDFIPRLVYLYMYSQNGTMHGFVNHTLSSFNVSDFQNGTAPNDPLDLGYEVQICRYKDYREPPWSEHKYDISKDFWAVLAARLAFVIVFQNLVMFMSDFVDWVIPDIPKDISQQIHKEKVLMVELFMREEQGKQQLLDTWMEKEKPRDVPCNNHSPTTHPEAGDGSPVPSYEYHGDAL
ANO1 activ: TMEM16A chloride channel activators or potentiators, primary screen, cell-based, HTS; HEK293 TMEM16A/YFP-H148Q/I152L, iodide quench fluorescence; stronger effect = lower value; B-score at 10 µM; 340,000 tested, 0.3% active; AID 623877, 2012;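 active = fluorescence-ratio B-score plate-corrected deviation score at least 3 library SD below zero, with starting fluorescence score within 5 deviations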;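 also: channel opened by trigger with iodide after compound preincubation; score built on the fluorescence ratio of max minus min over baseline; more negative score means more quench and so TMEM16A activation or potentiation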
Starred values were filed as active, the others as inactive; i = inactive; · = not tested or not shown.

SMILES	TAAR1 antagonist	CRFBP-R2 block	CRFBP-R2 agonist	TAAR1 agonist	TMEM16A inh	ANO1 activ
O=C(/C=C/c1ccccc1)NC(=S)Nc1ccc(N2CCOCC2)cc1	54*	-30	0	6	i	i
O=C(NC1CCCC1)c1sc(=S)n2c1[nH]c(=O)c1ccccc12	-2	30	87*	23	i	i
O=C(COC(=O)[C@@H]1CCCN1C(=O)c1cccs1)Nc1ccc(Br)cc1	32	-15	3	17	·	i
C[C@@H]1CC=C[C@@H]2[C@H]1C(=O)N(Cc1ccccc1)[C@H]2c1cccc(Br)c1	-22	72*	-1	1	·	·
O=C(COC(=O)c1n[nH]c2ccccc12)NC(=O)NC1CCCCC1	-7	-29	-1	44*	i	i
COc1ccc(S(=O)(=O)N2CCCC2CNC(=O)C(=O)NCc2ccccc2)cc1 (stereo not given)	-4	7	-2	1	i	i
CCN1/C(=C\C(=S)Nc2ccccc2)Sc2ccccc21	2	-13	-1	0	i	i
COc1ccc(C(C(=O)NC2CCCCC2)N(C(=O)c2sc(C)nc2C)c2ccccc2)cc1 (stereo not given)	43	-4	1	5	i	i
CC1(C)CC(=O)C(C2C3=C(CC(C)(C)CC3=O)Oc3c(Br)cc(Br)cc32)=C(O)C1 (stereo not given)	6	47	82*	25	25*	i
COc1ccc(C(C(=O)NC(C)(C)C)N(CCC(C)C)C(=O)CCC(=O)Nc2cc(C)on2)cc1 (stereo not given)	-14	-16	0	0	i	i
CC1Cc2ccccc2N1C(=O)CSc1nn2c(=O)c(C(C)(C)C)nnc2s1 (stereo not given)	-21	-9	0	6	i	-37*
O=C(CCNC(=O)c1ccccc1Cl)NCC(c1ccco1)N1CCCC1 (stereo not given)	4	1	-1	0	i	i
CCCOc1ccc(-c2c(C(=O)N/N=C/c3ccc(OC)cc3)nnn2-c2nonc2N)cc1	-18	-51	-1	29	i	i
CC(=O)N1CCc2c(sc(NC(=O)c3ccc([N+](=O)[O-])o3)c2C#N)C1	-18	11	-3	16	·	i
Cn1c(O)c(/C=N/NC(=O)c2cc3ccccc3cc2O)c2ccccc21	18	-104	117*	10	i	i
COc1ccc(OC)c(/C=C2\SC(=S)N(Cc3cccnc3)C2=O)c1	-16	-183	136*	6	i	i
Cc1ccc(C(=O)OCC(=O)N(CC(C)C)c2c(N)n(Cc3ccccc3)c(=O)[nH]c2=O)s1	-16	5	0	1	i	i
COc1ccc(NC(=O)CSc2nnc(-c3cccc(O)c3)o2)cc1	-12	3	1	40*	i	i
C=CCNC(=S)NNC(=O)c1ccc(OCC)cc1	-10	109*	7	6	i	i
COCCNc1nc(NCc2cccc(OC)c2)c2sccc2n1	10	·	·	5	·	·
CCc1ccc(N(C(=O)CCC(=O)Nc2cc(C)on2)C(C(=O)NC(C)(C)C)c2ccc(OC)cc2)cc1 (stereo not given)	-8	-10	-1	5	i	i
CC(OC(=O)c1c2c(nc3ccccc13)/C(=C\c1ccc3c(c1)OCO3)CCC2)C(=O)Nc1ccc(S(N)(=O)=O)cc1 (stereo not given)	·	-302	314*	·	·	i
CSc1ccccc1NC(=O)CO/N=C(\C)c1cc2ccccc2o1	30	34	-3	11	25*	i
COCCNC(=O)c1cc(-c2ccccc2)n(CC2CC(c3ccc(OC)cc3)=NO2)n1 (stereo not given)	53*	12	4	20	i	i
O=C(COc1ccc(Br)cc1)NNC(=S)NC(=O)c1ccccc1[N+](=O)[O-]	15	-15	0	4	i	i
SMILES	TAAR1 antagonist	CRFBP-R2 block	CRFBP-R2 agonist	TAAR1 agonist	TMEM16A inh	ANO1 activ
COc1ccc(Cl)cc1C(=O)NNC(=S)NC(=O)c1ccc(F)c(F)c1	·	62*	142*	·	i	·
COc1ccc2[nH]c(=O)c(CN(CC3CCCO3)S(=O)(=O)c3ccccc3)cc2c1 (stereo not given)	41	-25	-1	14	i	i
Cc1nn(CC(=O)N2CCN(c3ccccc3)CC2)c(=O)c2cccn12	6	-11	-1	1	i	i
O=C(COc1cc(F)ccc1[N+](=O)[O-])N1N=C(c2cccs2)CC1c1ccco1 (stereo not given)	6	2	-2	12	·	i
O=C(O)c1cnn(-c2nc(-c3ccc(Cl)c(Cl)c3)cs2)c1C(F)(F)F	-2	50*	-2	-4	i	i
O=c1c(Cc2ccc(Cl)cc2Cl)c(O)ccn1Cc1ccc(Cl)cc1	7	-9	2	3	100*	i
CC(C)CC1C(=O)N(Cc2cn(CCC3OCCCO3)nn2)CCS(=O)(=O)N1Cc1ccc(-c2ccc(F)cc2)cc1 (stereo not given)	26	2	0	2	·	·
Fc1ccccc1CNc1nc(NCC2CC2)nc2ccsc12	44	·	·	38*	·	·
COC(=O)c1cc(OC)c(OC)cc1NC(=O)c1ccco1	-1	76*	1	-3	i	i
Nc1cc(=O)n(Cc2ccccc2)c(N)c1C(=O)NCc1ccccc1	-2	·	·	4	·	·
Cc1ccc(C)c(N2CCN(C3CCCCC3NS(=O)(=O)c3ccccc3)CC2)c1 (stereo not given)	·	-23	4	·	i	-6.2*
O=C(CN(Cc1ccccc1F)S(=O)(=O)c1ccc(Cl)cc1)NCCC1=CCCCC1	10	-34	3	6	i	i
COCCNC(=O)c1cnn2c(C(F)(F)F)cc(-c3ccc(C)cc3)nc12	-2	3	-1	1	i	-5.2*
Cc1cc(CNC(=O)COc2ccc(F)cc2Cl)cc(C)c1O	-1	15	1	6	i	i
CCCCOc1ccc(-c2cc(C(=O)NNC(=S)NCC)c3ccccc3n2)cc1	·	-7	-1	·	100*	i
CCCNC(=O)c1cc2c(c(-c3cccc(-c4cc5ccccc5o4)c3)n1)[C@H](CCO)N(C(=O)NC(C)C)C2	50*	·	·	5	·	·
CCOC(=O)C1CCN(c2nc3cc(OC)ccc3cc2C#N)CC1	31	57*	-1	9	i	i
CC(C)c1nnc(SCC(=O)NC2CCCC2)n1C	9	2	1	-4	i	i
